M4 antag = human M4 muscarinic receptor antagonists, primary screen, CHO cells, Fluo-8 calcium fluorescence; Muscarinic acetylcholine receptor M4 (Homo sapiens), P08173; CHO-hM4 cells, ACh EC80; inhibition, % at 3 µM; actives 0.73% (n = 360,000); AID 624125, 2012;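 active = inhibition above its plate's cutoff, the mean inhibition of sample wells plus 3 SD, cut at about 27% in these data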;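 note: 0% = acetylcholine EC80 with DMSO and 100% = DMSO without agonist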
Target sequence (P08173 whole entry, looked up): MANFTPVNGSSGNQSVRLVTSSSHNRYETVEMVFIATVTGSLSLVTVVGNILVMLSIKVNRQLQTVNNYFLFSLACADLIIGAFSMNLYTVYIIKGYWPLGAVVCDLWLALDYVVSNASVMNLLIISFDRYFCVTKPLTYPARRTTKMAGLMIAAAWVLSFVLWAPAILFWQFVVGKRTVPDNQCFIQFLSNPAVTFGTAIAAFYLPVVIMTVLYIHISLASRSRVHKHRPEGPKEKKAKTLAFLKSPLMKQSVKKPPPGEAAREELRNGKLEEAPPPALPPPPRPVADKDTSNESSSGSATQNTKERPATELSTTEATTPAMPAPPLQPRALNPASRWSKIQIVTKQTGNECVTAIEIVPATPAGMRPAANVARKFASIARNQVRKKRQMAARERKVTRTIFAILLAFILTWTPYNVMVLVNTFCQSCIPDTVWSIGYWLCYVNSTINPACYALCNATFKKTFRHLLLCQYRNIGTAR
CHRM4 PAM = human M4 muscarinic receptor positive allosteric modulators, primary screen, CHO-K1 cells, Fluo-8 calcium fluorescence. CHO-K1 hM4/Gqi5, ACh EC20; 0% = ACh EC20, 100% = maximal ACh. activation, % at 3 µM. actives 0.4% (n = 360,000);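 active = activation above its plate's cutoff, the mean activation of sample wells plus 3 SD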
M4 ag = human M4 muscarinic receptor agonists, primary screen, CHO-K1 cells, Fluo-8 calcium fluorescence; actives 0.14% (n = 360,000); CHO-K1 hM4/Gqi5; vehicle 0%, full acetylcholine response 100%; activation, % at 3 µM; Muscarinic acetylcholine receptor M4 (Homo sapiens), P08173;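 active = activation above the run mean over all test wells plus 3 SD, cut at about 32% in these data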;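 note: peak over basal fluorescence ratio per well then scaled between controls; 0% = DMSO wells and 100% = acetylcholine at EC100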
M5 PAM = human M5 muscarinic receptor positive allosteric modulators, primary screen, CHO-K1 cells, Fluo-8 calcium fluorescence; actives 0.3% (n = 360,000); Muscarinic acetylcholine receptor M5 (Homo sapiens), P08912; AID 624038, 2012; activation, % at 3 µM; CHO-K1 hM5, ACh EC20 PAM; 0% = ACh EC20, 100% = ACh EC100;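 active = activation above the run cutoff, the mean activation of all test compounds plus 3 SD, cut at about 18% in these data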
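system = human M5 receptor in CHO-K1 cells | reagent = EC20 acetylcholine as agonist stimulus | compound dosing = single-point, 3 µM nominal | incubation = Fluo-8 loading 80 min at 37 °C plus 30 min room temperature | detection = Fluo-8 calcium dye fluorescence, kinetic read | benchmarks = low control EC20 acetylcholine (0%), high control EC100 acetylcholine (100%)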
M5 antag = human M5 muscarinic receptor antagonists, primary screen, CHO cells, Fluo-8 calcium fluorescence. Muscarinic acetylcholine receptor M5 (Homo sapiens), P08912. CHO-hM5 cells, ACh EC80. inhibition, % at 3 µM. actives 0.59% (n = 360,000). AID 624040, 2012;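 active = inhibition above a per-plate cutoff, the mean of that plate's test compounds plus 3 SD, cut at about 27% in these data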;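 note: 0% = acetylcholine EC80 with DMSO and 100% = DMSO without agonist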
CHRM5 agonist = human M5 muscarinic receptor agonists, primary screen, CHO-K1 cells, Fluo-8 calcium fluorescence | Muscarinic acetylcholine receptor M5 (Homo sapiens), P08912 | CHO-K1 hM5 cells; 0% DMSO wells, 100% maximal acetylcholine response | AID 624037, 2012 | activation, % at 3 µM | actives 0.19% (n = 360,000);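 active = activation above the run's mean over test compounds plus 3 SD, cut at about 23% in these data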;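 note: signal is peak over basal fluorescence ratio across the kinetic read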
* hit, by the source's call. Sampled rows, rich in hits. Any-hit rate of the full collection: about 1.8%.

SMILES	M4 antag	CHRM4 PAM	M4 ag	M5 PAM	M5 antag	CHRM5 agonist
CCOC(=O)C1CCCN(C2CCN(Cc3nc(-c4ccccc4)no3)CC2)C1 (stereo not drawn)	14	-12	1	-18	45*	-10
O=C1CSC(c2ccccn2)N1c1ccc(Br)cc1 (stereo not drawn)	61*	-22	0	3	7	-13
O=C1c2ccccc2C(=O)N1Cc1ccco1	1	7	1	1	-4	-9
CS(=O)(=O)c1ccc(N2CCN(S(=O)(=O)c3cccs3)CC2)c([N+](=O)[O-])c1	7	-5	5	-6	11	8
COc1ccc(-c2csc(N(CCCN(C)C)C(=O)c3ccccc3F)n2)cc1	3	4	5	-2	-5	-6
COc1ccccc1N1CCN(C(=O)C(=O)c2c(C)[nH]c3ccccc23)CC1	4	-8	11	-5	5	4
Cc1ccc(S(=O)(=O)N(C)c2ccc(OCC(=O)N3CCCCC3)cc2)cc1	-8	5	4	-3	-3	-1
COc1cc(OC)cc(C(=O)Nc2ccc3c(c2)n(C)c(=O)n3C)c1	-5	3	2	0	-8	2
CN1CCC(Oc2ccccc2Sc2ccccc2)CC1	74*	-43	10	-19	78*	-6
COc1ccc(C)cc1NS(=O)(=O)c1ccc(NS(=O)(=O)c2ccc(NC(C)=O)cc2)cc1	-2	22*	0	-7	4	-1
O=C(C[n+]1cc(-c2ccccc2)n2c1CCC2)Nc1nc(-c2ccc(F)cc2)cs1	10	-5	0	1	7	-8
CC12CCC(C(=O)N(c3nccs3)C1=O)C2(C)C (stereo not drawn)	-2	1	0	4	8	-3
CCN(C(=O)C(=O)c1c[nH]c2ccccc12)c1ccccc1	-1	-5	1	3	2	0
Cc1ccccc1S(=O)(=O)c1c(C)cc(C)n(C(C)C)c1=O	-10	1	0	22*	-11	-5
CCOC(=O)CSc1nc(C)nc2c1sc1nc(C)c(C(C)=O)c(-c3ccc(OC)cc3)c12	8	20*	1	-1	5	1
Cc1cccc(N(C)C(=O)C2CCCN2S(=O)(=O)c2cccc3nsnc23)c1 (stereo not drawn)	29*	9	0	2	-1	3
O=C(CN1CCc2ccccc2C1)Nc1ccc(F)cc1	3	-3	1	3	1	4
CCCCN(C(=O)CCC(=O)Nc1cc(C)on1)C(C(=O)NC1CCCC1)c1ccccc1C (stereo not drawn)	3	-4	-3	-1	11	-3
COc1cc(OC)cc(C(=O)N2CCC(n3c(C)nc4cc(F)ccc43)CC2)c1	-16	14	9	34*	-9	-8
CCOc1ccc(NC(=O)Nc2nc(SCC)ns2)cc1	3	-9	20	-25	33*	8
CC1(C(=O)NC(=S)NNC(=O)c2ccncc2)CCCCC1	-14	-4	44*	-12	1	9
CCN1C(=O)[C@H]2[C@@H](c3ccc(C)cc3)N3C(=O)N(c4ccc(C)cc4)C(=O)[C@@]3(Cc3ccccc3)[C@H]2C1=O	-25	18	5	6	-4	0
COc1ccc(-n2c(C)nc3c(cnn3-c3ccc(C)c(C)c3)c2=O)cc1	31*	-11	1	-1	4	1
CN(C)c1nn(C(=O)Nc2cccc(C(F)(F)F)c2)cc1-c1ccccc1	27*	-16	17	-15	36*	5
Cc1cccc(NC(=O)C(=O)C2C(=O)Nc3ccccc32)c1 (stereo not drawn)	15	0	2	19*	-6	2
SMILES	M4 antag	CHRM4 PAM	M4 ag	M5 PAM	M5 antag	CHRM5 agonist
CC(=O)OCCCCCCCCCCC[N+]1(C)CCCCC1	56*	-24	1	-20	11	-16
CN(Cc1ccccc1)c1ccc(C(CC(N)=O)NC(=O)c2ccc(Br)cc2)cc1[N+](=O)[O-] (stereo not drawn)	3	1	8	-4	2	-2
CCCCc1cc(O)c(CCCC)c(O)c1	52*	-18	106*	-16	33*	64*
Cc1ccc(C)c(OCc2cc(C(=O)N(C)Cc3ccccn3)no2)c1	0	-1	3	-3	5	-1
CC1(C)NC(=O)N(CC(=O)OCC(=O)Nc2cccc(F)c2)C1=O	-1	3	1	37*	9	-5
CCn1nc(C(=O)OCC(=O)N2CC(=O)Nc3ccccc32)c2ccccc2c1=O	-6	23*	0	5	-6	-1
C[C@]12C=CC(=O)C=C1CC[C@H]1[C@@H]3C[C@@H](O)[C@](O)(C(=O)CO)[C@@]3(C)C[C@H](O)[C@@]12F	-22	1	4	-18	0	48*
COc1ccc(C(=O)Nc2ccc(N3CCN(C(=O)C(C)C)CC3)cc2)cc1[N+](=O)[O-]	-3	23*	1	0	10	3
Clc1ccc(OCCN2CCN(c3ncnc4sccc34)CC2)cc1	35*	-17	12	-17	33*	4
CCOC(=O)C1=C(Nc2ccc(OC)cc2)C(N)=NC1=N	-1	-3	0	2	-3	1
CCOC(=O)c1c(C)nsc1NC(=O)C1CCCCC1	-26	14*	-1	8	-10	3
c1ccc(Cn2c(-c3ccccc3)c[n+]3c2SCCC3)cc1	97*	-16	0	-28	96*	-18
O=C(N/C(=C/c1cccc([N+](=O)[O-])c1)C(=O)N1CCCCC1)c1ccco1	-6	-4	2	-10	32*	-3
Cc1ccc(NS(=O)(=O)c2ccc(C3CCCCC3)cc2)cc1	49*	-18	12	-18	27*	5
O=C(NCc1ccco1)c1nnc(Cc2ccc(F)cc2)o1	8	-5	0	-5	2	1
Cc1c(C(c2ccccc2Br)c2c(C)n(C)n(-c3ccccc3)c2=O)c(=O)n(-c2ccccc2)n1C	11	-8	2	-6	-3	-6
Cc1ccc(C(C)(C)C)c(OCCN2CCCC2)c1	17	-31	2	-17	14	-6

High-throughput results as filed in PubChem.
